Screening data deposited in PubChem by The Scripps Research Institute Molecular Screening Center.
Most compounds without a hit are left out; they make up all but 1.6% or so of the library.
TDP2 absorb – TDP2 (human) inhibition, absorbance primary screen. O95551. recombinant TDP2, T5PNP hydrolysis, p-nitrophenol absorbance 415 nm. inhibition, % at 12.8 µM. hit rate 0.34% among 370,000;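 active = inhibition above the mean of all tested compounds plus 3 SD, set per campaign, cut at about 25% in these data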;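 also: 0% = DMSO with enzyme and 100% = buffer with substrate but no TDP2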
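Incubation: 2 h at 37 °C; Test system: recombinant human TDP2; Quantity: enzyme 120 nM; Read-out basis: percent inhibition; Medium: 50 mM Tris-HCl pH 7.5 with Mg2+, KCl, DTT, BSA; Repeats: single replicate; Compound: 12.8 µM single point, 1% DMSO; Signal: epi absorbance; Reagent: 5 mM T5PNP chromogenic substrate; Benchmarks: no-enzyme high, DMSO-plus-enzyme low.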
MBD2 DNA inh – MBD2-methylated oligo binding inhibition. inhibition, % at 4.4 µM. hit rate 0.31% among 370,000. AID 686964. TR-FRET, MBD2 binding to methylated oligonucleotide; in the data active = inhibition above about 13%
LEDGF integ inh – blocks HIV-1 LEDGF/p75-dependent DNA integration. TR-FRET IN-LEDGF/p75 DNA integration, Eu/Cy5. inhibition, % at 3.7 µM. hit rate 0.64% among 370,000. AID 743269;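 active = inhibition above the screen-wide mean plus 3 SD, cut at about 13% in these data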;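 also: signal is the Cy5 over europium emission ratio at 671 and 618 nm; 0% = plate median of compound wells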
UHRF1 MBD2 ctr – UHRF1 methyl-DNA binding inhibition; UHRF1 binding to methylated oligo, TR-FRET; hit rate 0.75% among 370,000; Q96T88; inhibition, % at 4.4 µM; in the data active = inhibition above about 21%;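 also: UHRF1 SRA domain binding a hemimethylated CpG hairpin DNA probe; 0% = median of test compound wells and 100% = reference inhibitor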
TDP2 inh conf – human TDP2 inhibition, confirmation | shares compounds with TDP2 absorb | recombinant human TDP2, absorbance read-out | inhibition, % at 12.8 µM | hit rate 22% among 1,100; in the data active = inhibition above about 25%;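 also: 0% = vehicle with enzyme and 100% = no enzyme buffer only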
Starred values were filed as active, the others as inactive; nt = no result shown.

SMILES	TDP2 absorb	MBD2 DNA inh	LEDGF integ inh	UHRF1 MBD2 ctr	TDP2 inh conf
COc1ccc(C2C(C(=O)Nc3c(C)cccc3C)CCC(=O)N2c2ccc(OC)cc2)cc1 (configuration not stated)	-3.6	0.6	-2.7	2.4	nt
CCC(C)N1CCN(S(=O)(=O)c2ccc3ccccc3c2)CC1 (configuration not stated)	32.2*	2.6	1.4	4.2	6.4
Cc1nn(Cc2c(F)c(F)c(F)c(F)c2F)c(C)c1NC(=O)c1ccc(COc2ccc(Cl)cc2Cl)o1	5.1	2.4	1.2	-4.2	nt
CCCCN1CCN(C(=O)Cn2c(=O)c3ccccc3n(CC)c2=O)CC1	12.0	-2.8	1.1	-0.2	nt
Cc1ccc(C(=O)CSc2ncn[nH]2)cc1	2.5	-0.6	4.6	-1.3	nt
CCC1CCc2sc(C(=O)N(C)CC(=O)Nc3ccc(OC)cc3)cc2C1 (configuration not stated)	-5.1	-5.4	7.0	0.0	nt
O=C(CSc1ccc(Cl)cc1)NC1=NN(c2ccccc2)C(=O)C1	25.4*	2.6	3.8	1.1	-0.8
O=C(O)c1ccccc1-c1c2cc(I)c(=O)c(I)c-2oc2c(I)c(O)c(I)cc12	28.4*	-3.7	-12.0	0.1	40.4*
C=CCNc1nc(C(=O)OCC(=O)c2ccc(Cl)cc2)cs1	24.6*	8.2	4.2	16.5	-6.3
O=C(O)c1ccc(NC2=C(n3nnc4ccccc43)C(=O)c3ccccc3C2=O)cc1	34.4*	-19.6	13.1	2.0	41.1*
O=C(c1cc(COc2ccc(F)cc2Cl)on1)N1CCCC(c2ccccc2)C1 (configuration not stated)	-7.1	2.2	-0.4	-1.4	nt
CCOC(=O)C1(C)C=C(Nc2ccc(OC)cc2)C(=O)N1c1ccc(OC)cc1 (configuration not stated)	0.0	-5.8	5.3	-3.6	nt
O=[N+]([O-])c1ccccc1S(=O)(=O)N1CCC(c2cn3ccccc3n2)CC1	-0.6	-0.8	-6.8	0.5	nt
O=C(c1cccc(S(=O)(=O)N2CCN(c3ccccc3)CC2)c1)N1CCN(c2ccccc2O)CC1	28.7*	3.3	-0.8	-5.0	6.0
CCN(CC)S(=O)(=O)c1cccc(C(=O)OCC(=O)Nc2ccccc2OC(F)F)c1	64.1*	0.1	-0.3	-0.1	-6.9
COC(=O)CNC(=O)[C@H](Cc1ccccc1)NC1(C(=O)NCCc2c[nH]c3ccccc23)CCCCC1	-14.3	-2.9	7.4	-2.1	nt
CCCc1cc(-c2n[nH]c(C)c2-c2ccc(C(=O)OCC)o2)c(O)cc1O	-22.2	3.1	-0.7	6.6	nt
CCOc1ccc(CN2CCC(C(=O)N3CCN(c4ccccc4F)CC3)CC2)cc1OC	33.5*	3.2	8.3	13.1	-0.1
Cc1ccccc1N=C1NC(=O)/C(=C/c2cccn2C)S1	-28.2	2.1	5.4	5.9	nt
COc1ccc(Cn2cc(CN3[C@@H](CC(C)C)COc4ccc(Cl)cc4S3(=O)=O)nn2)cc1	-1.5	-3.7	0.7	-4.2	nt
CC(C(=O)NC1CCCCCC1)c1ccc([N+](=O)[O-])cc1 (configuration not stated)	24.6*	2.7	-2.2	-2.6	-3.1
O=C(NC1CCCCN(Cc2cccc(F)c2)C1=O)c1cccc(F)c1 (configuration not stated)	1.4	0.1	-1.3	2.0	nt
CCOc1ccc2c(c1)C(NC(C)=O)C(=O)N2CCN1CCOCC1 (configuration not stated)	15.0	-7.2	6.8	1.0	nt
O=C(NCC(=O)N1CCN(C(=O)c2ccco2)CC1)c1ccc(Br)cc1	25.2*	-5.5	3.1	-0.2	-4.3
O=S1(=O)c2ccc(N3CCCC3)cc2Oc2ccccc2CN1Cc1cn(Cc2cccc(C(F)(F)F)c2)nn1	-12.8	-3.3	3.6	0.9	nt
SMILES	TDP2 absorb	MBD2 DNA inh	LEDGF integ inh	UHRF1 MBD2 ctr	TDP2 inh conf
C/C(=N\NC(=O)CNC(=O)c1ccc(Br)cc1)c1ccco1	36.4*	2.0	0.2	-3.9	-8.7
Cc1ccc(NC(=O)N2CCC(c3nc4ccc(Cl)cc4[nH]3)CC2)cc1F	3.4	-6.2	-0.5	1.8	nt
CC(=NNc1cc(C)c2ccccc2n1)c1ccccn1	2.1	6.8	0.6	-1.5	nt
CCOCCCNC(=O)Cn1cc2c(n1)-c1c(oc(C(=O)N3CCCC3)c1C)CC2	37.7*	-0.4	1.8	7.1	-6.7
COc1cccc2c1C(=O)C=C(C)C2=O	0.3	1.8	-2.7	-0.4	nt
COc1ccc(NC(=O)CN(C)S(=O)(=O)c2ccc(Br)s2)cc1	24.6*	-0.1	0.5	1.6	0.8
COc1ccc(NC(=O)c2ccc(-n3c(C)ccc3C)cc2)c(OC)c1	29.6*	-5.0	3.4	0.2	-8.7
Cc1c(Cc2ccccc2)c(=O)oc2cc(OCC(=O)NCC(O)c3ccccc3)ccc12 (configuration not stated)	29.9*	-5.0	1.8	-2.8	5.3
COc1ccc2ccc3c(c2c1)N=C[C@]1(O3)N(C)c2ccccc2C1(C)C	41.2*	-4.5	7.3	9.1	0.2
